Screening data from PubChem BioAssay.
In the library only some 4.7% were active in any assay of this set; here they are far more common.
GRIN3A LBD mod: binders of NR3A ligand-binding domain, primary screen, biophysical, differential scanning fluorimetry, uHTS; Glutamate receptor ionotropic, NMDA 3A (GRIN3A) ligand-binding domain; NR3A LBD differential scanning fluorimetry, Tm shift; 0% = protein alone, 100% = glycine-bound protein; Tm shift relative to glycine control, % at 25 µM; 340,000 compounds, 2.5% hits; AID 1259313, 2017;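 active = melting temperature shift of at least 10% of the positive control shift, at one fixed dose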
MT1-MMP act inh: blockers of MT1-MMP proenzyme processing, primary screen, HT1080 RFP-PRO-GFP cells, GFP/RFP fluorescence. GFP/RFP ratio fluorescence, overnight; percent of plate control window, DMSO zero. GFP/RFP ratio change, % at 20 µM. 360,000 compounds, 0.061% hits;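 active = GFP/RFP ratio change of at least 30% with cell ATP level not reduced by more than half and red fluorescence within 50% of control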
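Assay system: RFP-PRO-GFP reporter HT1080 cells; read-out basis: GFP/RFP fluorescence ratio; benchmarks: DMSO wells and RFP-L50D-GFP cells; doses: 20 µM single dose, 1% DMSO; schedule: overnight cell settling, then overnight compound exposure, 37 °C, 5% CO2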
ADAM10 inh: human ADAM10 inhibitors, primary screen, biochemical, QFRET, HTS; inhibition, % at 7 µM; AID 720582, 2013; Disintegrin and metalloproteinase domain-containing protein 10 (Homo sapiens), O14672; recombinant ADAM10, EDANS/DABCYL FRET peptide cleavage, 3 h; 370,000 compounds, 0.62% hits;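 active = inhibition above a per-campaign cutoff equal to the mean of compounds falling between control-based bounds plus 3 SD, cut at about 20% in these data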;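 also: 0% = DMSO wells while the 100% control is not disclosed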
Target sequence (O14672 214-748 limits assumed): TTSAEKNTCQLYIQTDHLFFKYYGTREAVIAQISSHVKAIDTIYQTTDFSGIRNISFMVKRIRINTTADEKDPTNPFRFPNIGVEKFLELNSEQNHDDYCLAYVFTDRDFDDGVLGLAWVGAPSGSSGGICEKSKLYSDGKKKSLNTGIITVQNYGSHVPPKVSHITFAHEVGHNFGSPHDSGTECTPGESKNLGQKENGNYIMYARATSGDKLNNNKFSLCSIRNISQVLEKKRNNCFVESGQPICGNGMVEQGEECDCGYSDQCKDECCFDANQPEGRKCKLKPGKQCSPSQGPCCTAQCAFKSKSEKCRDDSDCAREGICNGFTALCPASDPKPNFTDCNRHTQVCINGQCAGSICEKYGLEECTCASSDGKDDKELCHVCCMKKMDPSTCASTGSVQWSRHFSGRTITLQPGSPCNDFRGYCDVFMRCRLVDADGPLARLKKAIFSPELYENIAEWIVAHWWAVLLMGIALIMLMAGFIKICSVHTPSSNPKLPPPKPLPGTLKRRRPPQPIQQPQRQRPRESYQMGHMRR
MPTP block: mitochondrial permeability transition pore inhibitors, primary screen, biochemical, isolated mouse mitochondria, absorbance; Ca2+ swelling absorbance, 30 min; inhibition, % at 10 µM; 360,000 compounds, 1.4% hits; AID 602449, 2012;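 active = inhibition of 50% or more, scaled per plate between neutral and stimulator controls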;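 also: 0% = DMSO wells given calcium and 100% = 1 mM EGTA wells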
ADAM17 inh: ADAM17 inhibitors, primary screen, biochemical, QFRET | recombinant ADAM17, EDANS/DABCYL FRET peptide cleavage | inhibition, % at 6.95 µM | 370,000 compounds, 0.83% hits;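 active = inhibition above the mean of compounds lying between control limits plus 3 SD, set per campaign, cut at about 8.5% in these data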;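 also: 0% = DMSO-only wells as the low control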
SKN-1 inh: suppressors of acrylamide-induced Pgst-4::GFP reporter in worms, primary screen, SKN-1 inhibitor project, whole organism, uHTS, GFP/RFP fluorescence ratio, strain VP596. C. elegans VP596 Pgst-4::GFP/RFP ratio, 24 h. inhibition, % at 21.8 µM. 360,000 compounds, 0.49% hits. AID 624304, 2012;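 active = interference check ratio from 0.5 to 1.5 plus GFP to RFP signal ratio inhibition reaching or exceeding a fixed threshold, cut at about 30% in these data, passing the limit was not always enough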
Active calls of the source: *; i = inactive; . = not tested or not shown.

SMILES	GRIN3A LBD mod	MT1-MMP act inh	ADAM10 inh	MPTP block	ADAM17 inh	SKN-1 inh
O=C(Nc1ccc(-c2csc(Nc3ccccc3)n2)cc1)c1ccccc1	17*	7	-10	1	-3	20
O=C(COc1ccc(/C=N/NC(=O)c2ccncc2)cc1)Nc1ccccc1	11*	-1	-1	-1	0	13
COc1ccc([C@H]2CC(=O)C=C(c3cc(Br)ccc3OC)C2)cc1	0	-1	5	1	3	14
O=[N+]([O-])c1ccc(COc2cccc3cccnc23)cc1	-2	3	-5	0	0	36*
Cc1ncsc1C(=O)Nc1cccc(C(F)(F)F)c1	27*	3	1	1	-3	5
COc1ccc(/C=N/NC(=O)c2c(C)nnn2-c2nonc2N)cc1OC	19*	1	-6	1	-2	3
CCOC(=O)c1snc(-c2ccc(F)cc2)c1N	14*	-4	-47	-1	-14	-8
O=C(Nc1cc(C(F)(F)F)ccc1N1CCCC1)c1ccc2c(c1)OCO2	0	1	0	3	1	22
OC(CNCc1ccco1)Cn1c2ccc(Br)cc2c2cc(Br)ccc21 (stereo not drawn)	24*	-23	6	10	0	3
Cc1ccc(C)c(N2CCN(C(=O)c3ccc4c(=O)n5c(nc4c3)CCCCC5)CC2)c1	-3	8	-4	-2	2	18
Cc1cc(N)n(-c2nc3ccccc3s2)n1	32*	0	1	1	0	7
CC(C)[N+](C)(C)CC#CC(O)(c1ccccc1)c1ccccc1	1	2	8	0	1	2
O=[N+]([O-])c1ccc(/C=C/c2ccc3ccccc3n2)cc1	-3	4	6	0	4	4
Cc1ccc(C)c(NC(=O)c2sc(Cl)nc2-c2ccccc2)c1	0	0	-3	1	0	48*
O=C(COC(=O)/C=C/c1ccc(OC(F)F)cc1)NC1CCCC1	0	4	-12	2	-4	-28
CCOc1nc(-c2ccccc2)c2cc(Br)ccc2n1	2	-7	-1	0	-4	11
CCN1C(=O)/C(=C2\C=Cc3cc(C)ccc3N2CC)OC1=S	1	-2	-19	3	-4	35*
COc1ccc(C)cc1NC(=O)CSc1nnnn1Cc1ccccc1	15*	1	7	1	1	-8
CN(C)S(=O)(=O)c1cc(NC(=O)COC(=O)CCSc2ccc(Cl)cc2)ccc1Cl	13*	4	10	2	4	8
Cc1ccc(/C=N/NC(=O)c2nnn(-c3nonc3N)c2C(C)C)s1	11*	2	0	-1	-1	-5
CCCC(=O)Nc1ccc(Nc2ccccc2)cc1	10*	3	5	0	0	3
CCCOc1ccc(C(=O)NC(=S)Nc2nc(C)c(C(=O)N(C)C)s2)cc1	1	4	6	-1	-2	5
Cc1cc(NC(=O)/C=C/c2ccccc2Cl)no1	0	0	7	1	2	0
CC[C@@H](C(=O)n1nc(C)cc1C)[C@H](NS(=O)(=O)c1ccc(C)cc1)c1ccccc1	13*	-12	11	5	2	21
CCOC(=O)C1=C(COC(=O)CCOc2cccc(C)c2)NC(=O)NC1C (stereo not drawn)	1	8	-3	-1	0	17
SMILES	GRIN3A LBD mod	MT1-MMP act inh	ADAM10 inh	MPTP block	ADAM17 inh	SKN-1 inh
COc1ccc(S(=O)(=O)N2CCNCC2)cc1OC	1	4	1	-2	-3	-1
COc1cccc(C=NCC(C)N=Cc2cccc(OC)c2O)c1O (stereo not drawn)	0	0	-6	-3	-1	10
COc1ccc(OC)c(-c2cc(C(=O)Nc3ccccc3C(N)=O)c3ccccc3n2)c1	11*	0	-5	0	-2	-5
CCOC(=O)CSc1ncnc2c1cnn2-c1ccc(C)cc1C	1	0	-3	3	-4	8
CN1CCN(C(=S)Nc2cc([N+](=O)[O-])ccc2Cl)CC1	-3	-6	-5	6	4	-4
O=C1NC2(CCCCC2)C(=O)N1CCS(=O)(=O)Oc1ccccc1	12*	0	10	2	4	-1
S=c1nc(SCc2ccccc2)[nH]c2ccccc12	-4	7	9	-1	2	-3
CC(=O)N1CC[n+]2c(-c3ccc(Cl)cc3)csc21	20*	-1	5	1	3	5
Cc1c(C)n(Cc2ccccc2)c2ccc(C(=O)OCCN(C)C)cc12	0	-11	1	40	0	36*
O=C(Nc1cc([N+](=O)[O-])c2[nH]c(=O)c3ccccc3c2c1)C(F)(F)F	44*	7	-5	13	1	12
Cc1ccc(S(=O)(=O)CC(=O)Nc2ncc([N+](=O)[O-])s2)cc1	-1	2	-1	0	0	-13
COc1ccc(C(C(=O)NC2CCCC2)N(C(=O)c2snc(C(N)=O)c2N)C2CCCC2)cc1OC (stereo not drawn)	-2	-1	-40	-1	-15	1
Brc1ccsc1-c1csc(-c2ccncc2)n1	-1	-2	-12	0	-9	40*
CN(C)CC(C)(C)CNS(=O)(=O)c1ccc(Cl)s1	-1	2	-1	0	-1	5
COc1ccc(NS(=O)(=O)c2ccc3nc(COc4cccc5ccccc45)[nH]c3c2)cc1	17*	2	17	3	4	18
CCCCCCn1c(COc2ccccc2F)nnc1SCC(=O)N1c2ccccc2NC(=O)C1(C)C	-18	-35	9	-3	2	-11
COC(=O)/C=C1\SC(=Nc2ccccc2)NC1=O	-6	1	-4	2	-3	-1
COc1ccc(Nc2nc(-c3ccc4c(c3)NC(=O)CO4)cs2)cc1	15*	7	4	2	8	23
COc1ccc(NC(=O)COc2nsnc2N2CCOCC2)c(OC)c1	14*	0	-1	0	-3	-26
